Test results taken from ChEMBL document CHEMBL1138555, “N-acylated and N,N'-diacylated imidazolidine-2-thione derivatives and N,N'-diacylated tetrahydropyrimidine-2(1H)-thione analogues: synthesis and antiproliferative activity” (Eur J Med Chem, 2009).

How the values were obtained:
[1] = system: MT4; test: Antiproliferative activity against human MT4 cells assessed as reduction of growth by MTT assay; format: functional, cell-based
In short: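 MT-4 lymphoblastoid T cells (ATCC) in RPMI 1640 with 10% FCS, penicillin/streptomycin, checked for mycoplasma. 1 × 10⁴ mock-infected cells per well with serial dilutions from a 100 mM DMSO stock. Incubated 4 days at 37 °C, viable cells counted by MTT. IC50 versus untreated controls by linear regression. Mean of three separate experiments.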

[2] = system: HL-60(TB); test: Growth inhibition of human HL-60(TB) cells after 48 hrs by sulforhodamine B assay; format: functional; settings: HL-60, 48 h
In short: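 NCI 60-cell-line screen protocol: cells exposed to compound at five 10-fold dilutions from 10^-4 to 10^-8 M for the last 48 h of a 72 h incubation. Sulforhodamine B protein assay estimated viability/growth. GI50 (50% growth inhibition) derived; where not reached or exceeded, reported as greater or less than the highest or lowest concentration tested.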

[3] = system: K562; test: Growth inhibition of human K562 cells after 48 hrs by sulforhodamine B assay; format: functional; settings: K562, 48 h
In short: (§1)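 NCI screen panel. Five 10-fold concentrations from 10^-4 to 10^-8 M. Exposure for the last 48 h of a 72 h incubation. Growth estimated by sulforhodamine B protein assay. GI50 is the concentration giving 50% growth inhibition. Where that level was not reached or was exceeded, the value is given as above or below the highest or lowest concentration tested.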

[4] = system: MOLT-4; test: Growth inhibition of human MOLT4 cells after 48 hrs by sulforhodamine B assay; format: functional; settings: MOLT-4, 48 h; in short: as §1
[5] = Growth inhibition of human […] cells after 48 hrs by sulforhodamine B assay; format: functional; in short: as §1
[6] = system: SR; test: Growth inhibition of human SR cells after 48 hrs by sulforhodamine B assay; format: functional
In short: (§2)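 NCI in vitro panel screen. Compounds tested at five 10-fold dilutions, 10^-4 to 10^-8 M. Cells in 96-well plates were exposed for the last 48 h of a 72 h incubation. Viability/growth was read by sulforhodamine B protein assay. GI50 is the concentration giving 50% growth inhibition. Values beyond the tested range are reported as greater or less than the maximum or minimum concentration.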

[7] = system: A549; test: Growth inhibition of human A549 cells after 48 hrs by sulforhodamine B assay; format: functional; settings: A549, 48 h; in short: as §1
[8] = system: EKVX; test: Growth inhibition of human EKVX cells after 48 hrs by sulforhodamine B assay; format: functional; in short: as §1
[9] = system: HOP-62; test: Growth inhibition of human HOP62 cells after 48 hrs by sulforhodamine B assay; format: functional; settings: HOP-62, 48 h; in short: as §1
[10] = system: HOP-92; test: Growth inhibition of human HOP92 cells after 48 hrs by sulforhodamine B assay; format: functional; settings: HOP-92, 48 h; in short: as §1
[11] = system: NCI-H23; test: Growth inhibition of human NCI-H23 cells after 48 hrs by sulforhodamine B assay; format: functional; settings: NCI-H23, 48 h; in short: as §1
[12] = system: NCI-H322M; test: Growth inhibition of human NCI-H322M cells after 48 hrs by sulforhodamine B assay; format: functional; in short: as §1
[13] = system: NCI-H460; test: Growth inhibition of human NCI-H460 cells after 48 hrs by sulforhodamine B assay; format: functional; settings: NCI-H460, 48 h; in short: as §1
[14] = system: COLO 205; test: Growth inhibition of human COLO205 cells after 48 hrs by sulforhodamine B assay; format: functional; settings: COLO 205, 48 h; in short: as §1
[15] = system: HCT-116; test: Growth inhibition of human HCT116 cells after 48 hrs by sulforhodamine B assay; format: functional; settings: HCT-116, 48 h; in short: as §1
[16] = system: HCT-15; test: Growth inhibition of human HCT15 cells after 48 hrs by sulforhodamine B assay; format: functional; settings: HCT-15, 48 h; in short: as §1
[17] = system: HT-29; test: Growth inhibition of human HT-29 cells after 48 hrs by sulforhodamine B assay; format: functional; settings: HT-29, 48 h; in short: as §1
[18] = system: KM12; test: Growth inhibition of human KM12 cells after 48 hrs by sulforhodamine B assay; format: functional; settings: KM12, 48 h; in short: as §1
[19] = system: SW-620; test: Growth inhibition of human SW620 cells after 48 hrs by sulforhodamine B assay; format: functional; settings: SW-620, 48 h; in short: as §2
[20] = system: SF-268; test: Growth inhibition of human SF268 cells after 48 hrs by sulforhodamine B assay; format: functional; settings: SF-268, 48 h; in short: as §1
[21] = system: SF-295; test: Growth inhibition of human SF295 cells after 48 hrs by sulforhodamine B assay; format: functional; settings: SF-295, 48 h; in short: as §1
[22] = system: SNB-19; test: Growth inhibition of human SNB19 cells after 48 hrs by sulforhodamine B assay; format: functional; settings: SNB-19, 48 h; in short: as §2
[23] = system: SNB-75; test: Growth inhibition of human SNB75 cells after 48 hrs by sulforhodamine B assay; format: functional; settings: SNB-75, 48 h; in short: as §2
[24] = system: U-251; test: Growth inhibition of human U251 cells after 48 hrs by sulforhodamine B assay; format: functional; settings: U-251, 48 h; in short: as §2
[25] = system: LOX IMVI; test: Growth inhibition of human LOXIMVI cells after 48 hrs by sulforhodamine B assay; format: functional; in short: as §1
[26] = system: Malme-3M; test: Growth inhibition of human MALME-3M cells after 48 hrs by sulforhodamine B assay; format: functional; in short: as §1
[27] = system: M14; test: Growth inhibition of human M14 cells after 48 hrs by sulforhodamine B assay; format: functional; settings: M14, 48 h; in short: as §1
[28] = system: SK-MEL-2; test: Growth inhibition of human SK-MEL-2 cells after 48 hrs by sulforhodamine B assay; format: functional; settings: SK-MEL-2, 48 h; in short: as §1
[29] = system: SK-MEL-28; test: Growth inhibition of human SK-MEL-28 cells after 48 hrs by sulforhodamine B assay; format: functional; settings: SK-MEL-28, 48 h; in short: as §1
[30] = system: SK-MEL-5; test: Growth inhibition of human SK-MEL-5 cells after 48 hrs by sulforhodamine B assay; format: functional; settings: SK-MEL-5, 48 h; in short: as §1
[31] = system: UACC-257; test: Growth inhibition of human UACC257 cells after 48 hrs by sulforhodamine B assay; format: functional; settings: UACC-257, 48 h; in short: as §2
[32] = system: UACC-62; test: Growth inhibition of human UACC62 cells after 48 hrs by sulforhodamine B assay; format: functional; settings: UACC-62, 48 h; in short: as §2
[33] = system: IGROV-1; test: Growth inhibition of human IGROV1 cells after 48 hrs by sulforhodamine B assay; format: functional; settings: IGROV-1, 48 h; in short: as §1
[34] = system: OVCAR-3; test: Growth inhibition of human OVCAR-3 cells after 48 hrs by sulforhodamine B assay; format: functional; settings: OVCAR-3, 48 h; in short: as §1
[35] = system: OVCAR-4; test: Growth inhibition of human OVCAR4 cells after 48 hrs by sulforhodamine B assay; format: functional; settings: OVCAR-4, 48 h; in short: as §1
[36] = system: OVCAR-8; test: Growth inhibition of human OVCAR8 cells after 48 hrs by sulforhodamine B assay; format: functional; settings: OVCAR-8, 48 h; in short: as §1
[37] = system: SK-OV-3; test: Growth inhibition of human SKOV3 cells after 48 hrs by sulforhodamine B assay; format: functional; settings: SK-OV-3, 48 h; in short: as §1
[38] = system: 786-0; test: Growth inhibition of human 786-0 cells after 48 hrs by sulforhodamine B assay; format: functional; settings: 786-0, 48 h; in short: as §1
[39] = system: ACHN; test: Growth inhibition of human ACHN cells after 48 hrs by sulforhodamine B assay; format: functional; in short: as §1
[40] = system: CAKI-1; test: Growth inhibition of human Caki1 cells after 48 hrs by sulforhodamine B assay; format: functional; settings: CAKI-1, 48 h; in short: as §1
[41] = system: RXF 393; test: Growth inhibition of human RXF393 cells after 48 hrs by sulforhodamine B assay; format: functional; settings: RXF 393, 48 h; in short: as §1
[42] = system: SN12C; test: Growth inhibition of human SN12C cells after 48 hrs by sulforhodamine B assay; format: functional; in short: as §2
[43] = system: TK-10; test: Growth inhibition of human TK10 cells after 48 hrs by sulforhodamine B assay; format: functional; settings: TK-10, 48 h; in short: as §2
[44] = system: UO-31; test: Growth inhibition of human UO31 cells after 48 hrs by sulforhodamine B assay; format: functional; settings: UO-31, 48 h; in short: as §2
[45] = system: PC-3; test: Growth inhibition of human PC3 cells after 48 hrs by sulforhodamine B assay; format: functional; settings: PC-3, 48 h; in short: as §1
[46] = system: DU-145; test: Growth inhibition of human DU145 cells after 48 hrs by sulforhodamine B assay; format: functional; settings: DU-145, 48 h; in short: as §1
[47] = system: NCI/ADR-RES; test: Growth inhibition of human NCI/ADR-RES cells after 48 hrs by sulforhodamine B assay; format: functional; in short: as §1
[48] = system: MDA-MB-231; test: Growth inhibition of human MDA-MB-231 cells after 48 hrs by sulforhodamine B assay; format: functional; settings: MDA-MB-231, 48 h; in short: as §1
[49] = system: MDA-MB-435; test: Growth inhibition of human MDA-MB-435 cells after 48 hrs by sulforhodamine B assay; format: functional; settings: MDA-MB-435, 48 h; in short: as §1
[50] = system: BT-549; test: Growth inhibition of human BT549 cells after 48 hrs by sulforhodamine B assay; format: functional; settings: BT-549, 48 h; in short: as §1
[51] = system: T47D; test: Growth inhibition of human T47D cells after 48 hrs by sulforhodamine B assay; format: functional; in short: as §2

Work on `COC(=O)/C(C#N)=C/N1CCN(C(=O)c2ccco2)C1=S` yielded an IC50 [1] of 5 µM, a GI50 [2] of 6.9 µM and a GI50 [3] of 3.7 µM. It also gave a GI50 [4] of 7.4 µM, a GI50 [5] of 3.3 µM and a GI50 [6] of 2.1 µM. For the same molecule, the GI50 [7] was 14.6 µM, the GI50 [8] was 10.2 µM and the GI50 [9] was 22.3 µM. The GI50 [10] was 14 µM, the GI50 [11] was 13.2 µM and the GI50 [12] was 14 µM. For the same molecule, the GI50 [13] was 2.5 µM, the GI50 [14] was 31.7 µM and the GI50 [15] was 4 µM. It also gave a GI50 [16] of 3 µM, a GI50 [17] of 12.2 µM and a GI50 [18] of 3.3 µM. For the same molecule, the GI50 [19] was 5.2 µM, the GI50 [20] was 4.8 µM and the GI50 [21] was 26 µM. For the same molecule, the GI50 [22] was 54.9 µM, the GI50 [23] was 15.5 µM and the GI50 [24] was 6.8 µM. It also gave a GI50 [25] of 2.4 µM, a GI50 [26] of 32.7 µM and a GI50 [27] of 6.4 µM. It also gave a GI50 [28] of 2.9 µM, a GI50 [29] of 13 µM and a GI50 [30] of 14.8 µM. The GI50 [31] was 5.9 µM, the GI50 [32] was 10.8 µM and the GI50 [33] was 6.2 µM. It also gave a GI50 [34] of 4.9 µM, a GI50 [35] of 23.3 µM and a GI50 [36] of 15.5 µM. The GI50 [37] was 28.2 µM, the GI50 [38] was 6.3 µM and the GI50 [39] was 4.8 µM. It also gave a GI50 [40] of 3.4 µM, a GI50 [41] of 3.1 µM and a GI50 [42] of 3.7 µM. It also gave a GI50 [43] of 3.6 µM, a GI50 [44] of 5.2 µM and a GI50 [45] of 6.8 µM. For the same molecule, the GI50 [46] was 3.5 µM, the GI50 [47] was 24 µM and the GI50 [48] was 4.2 µM. The GI50 [49] was 6.8 µM, the GI50 [50] was 4.2 µM and the GI50 [51] was 4.6 µM.
